This is a sample that favours compounds with a hit; in the whole collection about 3.1% have one here.
UHRF1 binding = human UHRF1 methylated DNA binding inhibitors; Q96T88; UHRF1 binding to methylated oligo, TR-FRET; inhibition, % at 4.4 µM; actives 0.75% (n = 370,000); AID 687016; in the data active = inhibition above about 21%;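 note: UHRF1 SRA domain binding a hemimethylated CpG hairpin DNA probe; 0% = median of test compound wells and 100% = reference inhibitor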
ABHD5-PLIN5 inh = ABHD5-PLIN5 protein interaction inhibition. Q00G26+Q8WTS1. Split G. princeps luciferase complementation, luminescence, 4 h. inhibition, % at 4 µM. actives 0.78% (n = 360,000);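 active = inhibition above the mean inhibition across every tested compound plus 3 SD, cut at about 22% in these data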;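 note: 0% = DMSO only wells and the 100% control is not disclosed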
Target sequence (Q00G26 whole entry, looked up): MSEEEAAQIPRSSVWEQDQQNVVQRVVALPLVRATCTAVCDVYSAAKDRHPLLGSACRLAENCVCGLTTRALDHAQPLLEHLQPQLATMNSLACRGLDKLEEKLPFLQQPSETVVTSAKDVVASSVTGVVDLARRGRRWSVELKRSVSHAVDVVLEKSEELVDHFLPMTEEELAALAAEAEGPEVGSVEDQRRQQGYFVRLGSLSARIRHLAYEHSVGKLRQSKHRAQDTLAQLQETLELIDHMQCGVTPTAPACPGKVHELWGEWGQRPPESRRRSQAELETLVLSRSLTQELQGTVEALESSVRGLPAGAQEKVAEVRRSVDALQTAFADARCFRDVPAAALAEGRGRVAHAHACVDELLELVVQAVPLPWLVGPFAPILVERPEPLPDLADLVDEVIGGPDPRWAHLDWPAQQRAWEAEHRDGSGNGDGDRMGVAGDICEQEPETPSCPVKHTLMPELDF
Target sequence (Q8WTS1 whole entry, looked up): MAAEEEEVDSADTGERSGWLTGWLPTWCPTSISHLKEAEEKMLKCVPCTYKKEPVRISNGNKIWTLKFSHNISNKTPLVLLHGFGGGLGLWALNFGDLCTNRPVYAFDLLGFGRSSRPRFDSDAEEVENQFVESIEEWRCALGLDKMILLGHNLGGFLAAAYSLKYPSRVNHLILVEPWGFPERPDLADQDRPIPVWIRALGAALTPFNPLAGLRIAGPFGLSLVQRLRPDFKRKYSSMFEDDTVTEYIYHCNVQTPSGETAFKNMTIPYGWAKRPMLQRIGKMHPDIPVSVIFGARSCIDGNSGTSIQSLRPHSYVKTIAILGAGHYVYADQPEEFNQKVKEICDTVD
RBBP9 inhibitor = blocks human serine hydrolase RBBP9 | O75884 | recombinant RBBP9, FP-Rh probe fluorescence polarization | inhibition, % at 7.94 µM | actives 0.2% (n = 220,000) | AID 1515;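 active = inhibition above the campaign mean of all tested compounds plus 3 SD, cut at about 14% in these data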;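 note: plate controls were DMSO wells with RBBP9 for no effect and wells lacking RBBP9 protein for full effect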
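System: RBBP9 protein / Quantity: 2.5 µM RBBP9 dispensing solution, before mixing / Also added: Serine-hydrolase probe FP-Rh, 375 nM pre-mixing / Dosing: 7.94 µM single dose, 0.794% DMSO / Timing: enzyme-compound preincubation 30 min, then probe labeling 45 min, 25 °C / Signal: FP readout at 525/598 nm / Controls: DMSO-treated enzyme wells and wells lacking RBBP9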
MBD2 DNA inh = MBD2-methylated oligo binding inhibition; AID 686964; inhibition, % at 4.4 µM; TR-FRET, MBD2 binding to methylated oligonucleotide; actives 0.31% (n = 370,000); in the data active = inhibition above about 13%
LEDGF integ inh = blocks HIV-1 LEDGF/p75-dependent DNA integration | inhibition, % at 3.7 µM | TR-FRET IN-LEDGF/p75 DNA integration, Eu/Cy5 | actives 0.64% (n = 370,000);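 active = inhibition above the screen-wide mean plus 3 SD, cut at about 13% in these data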;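 note: signal is the Cy5 over europium emission ratio at 671 and 618 nm; 0% = plate median of compound wells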
PRMT1 FP inh = blocks human protein arginine methyltransferase 1. Q99873. recombinant PRMT1, activity-based probe fluorescence polarization. inhibition, % at 2.79 µM. actives 1.3% (n = 370,000). AID 652257;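 active = inhibition above about 21% made by adding two undisclosed values, limit read from the data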
* hit, by the source's call; / = no result shown.

SMILES | UHRF1 binding | ABHD5-PLIN5 inh | RBBP9 inhibitor | MBD2 DNA inh | LEDGF integ inh | PRMT1 FP inh
Cc1cc(C(=O)NCc2ccco2)c2ccccc2n1 | 1 | 7 | -4 | 5 | -6 | 3
COc1ccc(CCNC(=O)c2cc3c(=O)n4ccccc4nc3n(CCCN3CCOCC3)c2=N)cc1 | 24* | 11 | / | -4 | 0 | 2
CCc1ccc(NC(=O)CSc2nccn(-c3ccc4c(c3)OCCO4)c2=O)cc1 | 0 | -25 | / | 0 | -2 | 22*
CCOC(=O)c1cc2c(=O)c3ccccc3oc2nc1C | 2 | -8 | / | 4 | -2 | 0
O=C(COC(=O)CCc1c[nH]c2ccccc12)NCc1ccc2c(c1)OCO2 | 64* | 4 | 8 | -1 | 3 | 3
COc1ccc(S[C@]2(C(=O)N3CCN(c4ncccn4)CC3)CC(=O)N(C(=O)c3ccccc3)[C@@H]2c2ccc(OC)cc2)cc1 | -1 | / | / | -1 | 0 | 24*
CCCCN(C(=O)c1cc(-c2ccco2)nc2ccccc12)c1c(N)n(CCCC)c(=O)[nH]c1=O | 11 | -2 | / | -5 | 11 | 22*
Cc1ccc(N2CC(C(=O)OCC(=O)Nc3cccc(Cl)c3C)CC2=O)cc1 (configuration not stated) | 90* | 6 | / | 5 | -1 | -1
Cc1cc(C)c(C)c(S(=O)(=O)N2CCN(C)CC2)c1C | 39* | -3 | 7 | 4 | -2 | 4
CCCCn1c(N)c(N(CCOC)C(=O)CSc2ccccc2C)c(=O)[nH]c1=O | -3 | 1 | / | -5 | 9 | -2
CN1CCOc2ccc(S(=O)(=O)NCCc3ccc(Cl)cc3)cc21 | 30* | -2 | / | 5 | 7 | -2
COc1ccc(CCNC(=O)CSC(=O)c2ccccc2)cc1OC | -1 | -16 | -11 | 1 | 0 | 22*
O=C(Cn1c(=O)n(Cc2ccco2)c(=O)c2c3c(sc21)CCCCC3)Nc1ccccc1 | 14 | 66* | -14 | 5 | 5 | 24*
CCCC[C@@H]1Cc2[nH][nH]c(=O)c2[C@H](c2ccc(C(C)C)cc2)O1 | -6 | 23* | / | -2 | -4 | 0
Cc1cccc(CS(=O)(=O)c2nnc([C@H](Cc3ccccc3)NC(=O)OC(C)(C)C)o2)c1 | / | 43* | -14 | / | / | /
CC(NC(=O)COc1ccccc1-c1ccccc1)c1ccccc1 (configuration not stated) | 4 | -2 | -9 | -9 | 6 | -6
Cc1cc(N2CCNC[C@H]2C)ccc1N1C[C@@H](C)O[C@@H](C)C1 | -1 | / | / | -4 | 2 | -1
CN(Cc1ccccc1)C(=O)c1cccc(NC(=O)Cc2ccc(NC(=O)C3CCCN(S(=O)(=O)c4cccc([N+](=O)[O-])c4)C3)cc2)c1 (configuration not stated) | 0 | / | / | 10 | 3 | 2
COC(=O)c1ccc2nc(-c3ccccc3)c(Cc3ccccc3)n2c1 | 11 | / | / | 1 | -3 | 2
COC(=O)c1cccc(-n2sc3ccccc3c2=O)c1 | 8 | 91* | / | 0 | 0 | 98*
COC(=O)[C@@]1(Sc2ccccc2)CC(=O)N[C@@H]1c1ccccc1 | -2 | -4 | / | -3 | 1 | 4
COC(=O)[C@]12C[C@H](CC(=O)NCC34CC5CC(CC(C5)C3)C4)C(=O)N(Cc3ccccc3)C1=C[C@H](C1CCCC1)O[C@@H]2C | -1 | / | / | -8 | 4 | 2
O=Cc1cn(-c2ccccc2)nc1-c1ccccc1 | -2 | 3 | / | 5 | 2 | -2
C[C@@H]1O[C@@H](n2c3ccc(Cl)cc3c3ccc4c5cc(Cl)ccc5[nH]c4c32)[C@H](O)[C@H](O)[C@H]1O | 1 | / | / | -1 | 2 | 2
Fc1ccc(-c2nc3c4ccccc4ccn3c2Cc2cccc(F)c2)cc1 | 5 | / | / | 1 | -3 | -1
SMILES | UHRF1 binding | ABHD5-PLIN5 inh | RBBP9 inhibitor | MBD2 DNA inh | LEDGF integ inh | PRMT1 FP inh
COc1ccc(CCC(=O)NCc2ccc3c(c2)OCO3)cc1 | -3 | 2 | / | 3 | -2 | -3
O=C1C=CC(=Nc2ccc3c(c2)C(=O)c2ccccc2-3)O1 | -15 | -1 | / | -18 | 3 | 12
COC(=O)[C@]12C[C@H](CC(=O)N3CCCC3)C(=O)N(CCc3ccc(OC)c(OC)c3)C1=C[C@H](COCc1ccccc1)O[C@@H]2C | -3 | / | / | 0 | 4 | 1
COc1ccccc1NC(=O)N1CCN(C)CC1 | 34* | 4 | 2 | 4 | -4 | 2
COc1ccc(C2COc3cc(O)ccc3C2)c(OC)c1O (configuration not stated) | 0 | 0 | / | 3 | -3 | 4
C#CCOCCOCCOCCNc1nc(N2CCN(C(=O)CCCCCCCCCCNC(=O)[C@H](CCCCN)n3cc(C[C@@H](C)CC)nn3)CC2)nc(N2CCN(C(=O)CCCCCCCCCCNC(=O)[C@H](CCCCN)n3cc(C[C@@H](C)CC)nn3)CC2)n1 | / | 58* | / | / | / | /
Cc1nnsc1S(=O)c1ccc(Cl)cc1 (configuration not stated) | 3 | 5 | / | -1 | -7 | 3
CC(C)[C@@H]1NC(=O)[C@H]2C[C@@]3(c4ccccc4)c4ccccc4N[C@H]3N2C1=O | 4 | / | / | 7 | 3 | -4
CSc1sc2ccccc2[n+]1CCCS(=O)(=O)[O-] | -2 | -8 | 8 | -2 | -1 | 23*
COc1ccccc1C(=O)N1CCC2CCN(C(=O)OC(C)(C)C)C2C1 (configuration not stated) | 0 | / | / | -4 | 8 | -6
Cn1nnnc1SCC1=C(C(=O)O)N2C(=O)C(NC(=O)Cn3nc(C(F)F)cc3C3CC3)C2SC1 (configuration not stated) | 0 | 10 | -4 | 6 | -1 | 24*
CC(=O)Nc1ccc(S(=O)(=O)Nc2cccc(-n3cnnn3)c2)cc1 | -1 | 2 | / | -1 | 1 | -1
CCOc1cc(NC(=S)NCC2CCCO2)c(OCC)cc1NC(=O)c1ccccc1C (configuration not stated) | 47* | 2 | -5 | -1 | 1 | -3
CC(=O)c1cccc(NC(=O)C2C3C=CC(C3)C2C(=O)O)c1 (configuration not stated) | 0 | 1 | -6 | -1 | -4 | 2
CS(=O)(=O)N(CC(=O)NC1CCCCCC1)Cc1ccc(Cl)cc1 | 49* | 5 | 4 | -1 | -3 | 2
O=S(=O)(c1ccc(Cl)nc1)N1CCc2ccccc21 | 42* | 3 | -4 | 2 | 1 | 1
O=C(N/N=C/c1sc2ccccc2c1O)c1cccc2ccccc12 | -15 | -5 | -20 | -1 | -7 | 55*
CCN(C)C(=O)CN1C(=O)C2CCCCN2C(=O)c2ccccc21 (configuration not stated) | 4 | / | / | -3 | -4 | 1
COc1c(C=O)cc2c3c1CCCN3CCC2 | 0 | 5 | / | -7 | 1 | -3
NC(=O)COC(=O)CCCSc1nc2ccccc2s1 | -1 | 6 | -3 | 0 | 7 | -9
COc1cc(C)nc(N(C)S(=O)(=O)c2ccccc2Cl)n1 | 28* | -1 | -1 | 9 | 12 | 3
CCOc1cccc(-c2nc3cc(C)ccc3o2)c1 | 26* | 7 | -3 | 11 | 11 | 7
Cc1cccc(-n2ccnc2SCC(=O)Nc2ccc3c(c2)OCCO3)c1 | 0 | -3 | -8 | -2 | 3 | 3

Assay outcomes: PubChem BioAssay, The Scripps Research Institute Molecular Screening Center
